# Rows were chosen to be rich in hits. Some 1.8% of all compounds tested hit in one or more screens of this group.
# TbMetRS inhib: blocks T. brucei methionyl-tRNA synthetase activity. purified T. brucei MetRS, ATP depletion, Kinase-Glo luminescence. inhibition, % at 11.9 µM. 360,000 compounds, 0.4% hits. AID 624268;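 active = inhibition above a per-plate cutoff of the control wells' mean inhibition plus 3 SD, cut at about 5.5% in these data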;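 also: 0% = DMSO wells median and 100% = median of wells with control inhibitor compound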
#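 Dosing: 11.9 µM compound single dose, 0.9% DMSO; Assay system: purified T. brucei MetRS enzyme; Measured by: Kinase-Glo luciferase luminescence reporting remaining unconsumed ATP; Schedule: 15 min plus 2 h at 25 °C.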
# PG9 binder: small molecules binding HIV-1 gp120 antibody PG9; TR-FRET gp120-PG9 antibody binding; inhibition, % at 6.7 µM; 360,000 compounds, 0.43% hits; AID 624416; in the data active = inhibition above about 8.5%
# Rin1 Abl inh: blocks binding of human Rin1 to Abl; P00519+Q13671; TR-FRET Rin1/Abl binding, biochemical; inhibition, % at 7.35 µM; 360,000 compounds, 0.4% hits; AID 588664; in the data active = inhibition above about 5%, passing the limit was not always enough
# Rev-erbA mod: Rev-erb alpha (human) modulation; P20393; Rev-erbα–FITC-DNA binding, fluorescence polarization, 90 min; activity, % at 10 µM; 370,000 compounds, 0.79% hits;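 active = activity above about 14%, limit read from the data; passing the limit was not always enough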;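 also: 0% = DMSO wells with 35 nM protein and 100% = DMSO wells with 750 nM protein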
# Target sequence (P20393 whole entry, looked up): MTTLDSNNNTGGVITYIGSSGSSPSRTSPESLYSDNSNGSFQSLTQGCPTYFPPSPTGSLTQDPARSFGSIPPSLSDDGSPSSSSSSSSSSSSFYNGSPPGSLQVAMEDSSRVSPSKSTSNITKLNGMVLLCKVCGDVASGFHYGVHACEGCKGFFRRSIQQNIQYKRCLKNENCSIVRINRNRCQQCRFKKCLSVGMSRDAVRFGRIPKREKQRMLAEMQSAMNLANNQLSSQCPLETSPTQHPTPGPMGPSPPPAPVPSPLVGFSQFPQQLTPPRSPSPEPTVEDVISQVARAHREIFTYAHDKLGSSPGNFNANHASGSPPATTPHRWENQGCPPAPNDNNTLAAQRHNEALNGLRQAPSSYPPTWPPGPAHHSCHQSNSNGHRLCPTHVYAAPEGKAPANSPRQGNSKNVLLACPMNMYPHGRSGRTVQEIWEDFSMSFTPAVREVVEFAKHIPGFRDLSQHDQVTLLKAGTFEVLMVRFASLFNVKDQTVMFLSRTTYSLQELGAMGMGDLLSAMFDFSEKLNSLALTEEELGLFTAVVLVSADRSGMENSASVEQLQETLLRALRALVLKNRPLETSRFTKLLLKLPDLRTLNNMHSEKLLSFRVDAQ
# Rev-erbA confirm: confirmation of modulators of human Rev-erb alpha DNA binding; shares compounds with Rev-erbA mod; Rev-erb alpha FITC-DNA binding, fluorescence polarization, 90 min; activation, % at 25 µM; 3,000 compounds, 61% hits;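 active = activation at or above a set limit, or at least 3 SD above the negative control mean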;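 also: 0% = 35 nM protein with DMSO and 100% = 750 nM protein high control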
# RORg DNA counter: affects RORgamma DNA binding in a Rev-erb alpha counter-screen; shares compounds with Rev-erbA mod; purified RORgamma protein-FITC-DNA binding, fluorescence polarization; IC50, µM; 910 compounds, 8% hits; AID 1259320;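 active = Compounds whose fitted half-maximal concentration for disrupting protein-DNA binding is below 10 micromolar; the record names Rev-erb in its text, so the target is in doubt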
# Numbers without * were called inactive; x = not tested or not shown.
SMILES,TbMetRS inhib,PG9 binder,Rin1 Abl inh,Rev-erbA mod,Rev-erbA confirm,others
Cc1nn(-c2ccccc2)c(C)c1NC(=O)COC(=O)c1cc(Br)ccc1O,0,-1,0,31*,13,
Cn1c(SCC(=O)c2ccc3c(c2)Cc2ccccc2-3)nnc1-c1ccccc1,-1,2,-2,62*,47*,RORg DNA counter=7.5*
Cc1nc(SCC(=O)N2CCCC2=O)nc(C)c1C,0,-1,3,-1,x,
Cn1cc(Cl)c(C(=O)Nc2nc3ccc(Cl)cc3s2)n1,-1,8,1,83*,25*,
Cc1ccc(S(=O)(=O)c2nnn3c2nc(N2CCN(c4ccccn4)CC2)c2ccccc23)cc1C,0,1,5,72*,62*,RORg DNA counter=>40
N#Cc1c(N2CCSCC2)nsc1-c1ccccc1Cl,-1,4,-3,23*,28*,
C[C@H](O)[C@@H]1C(=O)N2CCc3c([nH]c4c(-c5ccc6c(c5)OCO6)cccc34)[C@@H]2C[C@@H]1N(C)C(=O)NC1CCCCC1,x,0,x,-1,x,
COc1cccc(-c2cc3nc(C)c(C)c(N4CCN(Cc5ccco5)CC4)n3n2)c1,x,x,x,-3,x,
COc1cc(OC)cc(-n2c3nc4ccccc4nc3c3c(=O)n(CC4CCCO4)cnc32)c1 (configuration not stated),x,3,x,300*,142*,RORg DNA counter=>40
Cc1cc(=O)oc2cc(OCC(=O)Nc3ccc(S(=O)(=O)N(C)C)cc3)ccc12,0,-1,-4,23*,30*,RORg DNA counter=>40
COc1ccc(C(=O)Nc2ccc(N3CCN(c4ccc(OC)cc4)CC3)c(C#N)c2)cc1,-1,-1,-1,84*,56*,
O=c1c2cnn(-c3ccccc3)c2nc(-c2cccs2)n1-c1ccc(Cl)cc1,0,0,-3,23*,10,
CCC[C@H]1[C@@H](NC(=O)c2ccc(N(C)C)cc2)CC[C@@]23CCCN2C(=O)CCC[C@@H]13,x,x,x,-5,x,
O=C(NCc1ccc(F)cc1)C1CCCN(c2nc3ccsc3c(=O)s2)C1 (configuration not stated),0,1,-1,20*,17,
Cc1cc(Cl)ccc1OCCCC(=O)NCCCn1ccnc1,3,1,-1,-5,x,
CCOC(=O)[C@]12CCC=C1N(Cc1ccc(Cl)cc1Cl)C(=O)[C@H](CC(=O)NCCCN1CCCC1=O)C2,-1,-4,x,0,x,
NS(=O)(=O)c1ccc(CNC(=O)c2cc(-c3ccccn3)nc3ccc(Cl)cc23)cc1,1,7,-76,23*,19*,
CCc1ccc(-c2cc(C(F)(F)F)n3nc(C(=O)Nc4c(C)nn(Cc5ccccc5Cl)c4C)cc3n2)s1,-1,-4,0,72*,38*,RORg DNA counter=>40
CC(C)(C)c1ccc(C(=O)NCC(=O)OCC(=O)c2ccc3c(c2)-c2ccccc2C3)cc1,-1,-2,-1,26*,8,
O=c1[nH]c(Cc2ccc(F)cc2)nc2scc(-c3ccc(F)cc3)c12,0,0,-2,35*,36*,RORg DNA counter=>40
CCOc1ccc2nc(SCC(=O)N3c4ccccc4Sc4ccccc43)c(C#N)cc2c1,0,-3,1,142*,61*,RORg DNA counter=>40
CCOC(=O)Cn1c(=NC(=O)c2nc3ccccc3s2)sc2cc(S(N)(=O)=O)ccc21,-1,-11,-2,48*,29*,
COc1ccc(Cc2nc3ccccc3n2CC(=O)N/N=C/c2ccc(C)cc2O)cc1OC,0,-1,-2,34*,45*,RORg DNA counter=>40
COCc1ccc(CN2CCC(C(=O)Nc3cccc(-c4cscn4)c3)CC2)o1,0,-2,4,-5,x,
O=C(Cc1cccs1)N/N=C/C=C/c1ccccc1[N+](=O)[O-],2,-3,0,2,x,
SMILES,TbMetRS inhib,PG9 binder,Rin1 Abl inh,Rev-erbA mod,Rev-erbA confirm,others
N#Cc1ccc(C#Cc2ccc3oc4ccccc4c(=O)c3c2)cc1,0,-1,0,16*,17,
Cc1ccccc1C(=O)Nc1ccc(C(=O)NNC(=O)CCCOc2ccc(Cl)cc2Cl)cc1,0,0,-2,0,x,
COc1ccccc1CCn1cnc(-c2cccc(Cl)c2)c1CC(C)C,x,-1,x,-3,x,
Cc1ccc2c(c1)cc(CN(C(=O)N1CCOCC1)C1CCCC1)c1nnnn12,0,-1,1,1,x,
CCCCNc1c2c3c(cccc3n(C)c1=O)C(=O)c1ccccc1-2,0,x,-27,x,x,
CCCCn1c(N)c(N(CC(C)C)C(=O)C2CC(=O)N(CCc3ccccc3)C2)c(=O)[nH]c1=O (configuration not stated),-1,-3,-3,12*,1,
Cc1c(C(=O)O)sc(S(=O)(=O)N2CCN(C(=O)Cc3ccc(F)cc3)CC2)c1C(=O)O,0,-2,0,-5,x,
O=[N+]([O-])c1ccc(N2CCCCC2)s1,0,-3,-20,23*,18*,
CCn1cc(C(=O)NCCc2ccc(Cl)cc2)c(=O)c2ccc(C)nc21,-1,-1,1,29*,14,
O=C(CSc1nc2ccsc2c(=O)n1Cc1ccccc1)NCc1ccco1,-1,16*,3,17*,5,
CCc1cc2cc(C)ccc2nc1SCC(=O)NC1CCCC1,0,1,-5,32*,35*,RORg DNA counter=>40
CC(C)CNc1nnnc2c1sc1nc(N3CCOCC3)c3c(c12)CC(C)(C)SC3,1,1,-1,-5,x,
COc1cc(C(=O)OCC(=O)c2ccc(S(=O)(=O)N3CCCCC3)cc2)cc(OC)c1OC,0,-1,4,-5,x,
COC(=O)[C@]12C[C@H](CC(=O)N3CCN(C(=O)C4CC4)CC3)C(=O)N(Cc3ccco3)C1=C[C@H](C(C)(C)C)O[C@@H]2C,x,x,x,1,x,
N#Cc1c(C(F)(F)F)cc(-c2ccc(Cl)cc2)[nH]c1=O,0,-1,-1,-1,x,
S=c1nc(SCc2ccccc2)[nH]c2ccccc12,0,7,-13,29*,10,
Fc1cccc(-c2nnn3c2nc(Cl)c2ccccc23)c1,-1,1,-3,90*,19*,
N#Cc1ccc(-c2cccnc2)nc1SCc1ccc(Cl)cc1Cl,-1,-2,-12,20*,6,
COc1cccc(Nc2nc(C(N)CCc3ccccc3)cs2)n1 (configuration not stated),0,-4,2,-1,x,
OCC1(Cc2ccc(F)cc2)CCCN(CCCC(F)(F)F)C1 (configuration not stated),-1,-1,0,3,x,
N#Cc1c(-c2cccc(F)c2)cc(-c2ccccc2)nc1Br,0,9.1*,-4,58*,25*,
COc1ccc(OC)c(C2c3[nH]c4ccccc4c3C[C@H]3C(=O)N(CCCOC(C)C)CC(=O)N23)c1 (some centres not stated),2,0,1,0,x,
O=c1c(O)c(-c2ccc(O)cc2)oc2cc(O)cc(O)c12,0,-1,3,0,x,
COCCSc1ncccc1-c1nc2ccccc2[nH]1,x,x,x,-2,x,
COc1ccc(C2NC(=O)NC(C)=C2C(=O)OC2CCCC(C)C2)cc1 (configuration not stated),0,2,-1,18*,8,
COc1ccc(-c2cc(C(=O)N=Nc3c(O)[nH]c4ccccc34)[nH]n2)cc1,x,x,x,-24,x,

# Screening data: PubChem, several laboratories
